In the library only some 2.3% were active in any assay of this set; here they are far more common.
NadD block: blocks S. aureus nicotinate mononucleotide adenylyltransferase | 0.78% of 360,000 active | purified NadD enzyme, colorimetric absorbance read-out | inhibition, % at 20 µM; in the data active means inhibition above about 26%
LMPTP inh: LMPTP (human) inhibition; AID 651560; inhibition, % at 20 µM; 0.22% of 360,000 active; recombinant LMPTP-A, OMFP fluorogenic substrate, fluorescence intensity;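 active means compounds that cut the enzyme signal by at least half of the control window in the single-dose screen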
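test system = LMPTP-A | amount = 0.625 nM LMPTP-A final | reagent = fluorogenic phosphatase substrate OMFP at 400 µM final | incubation = 50 min at room temperature | benchmarks = no-enzyme low control, uninhibited high control | medium = Bis-Tris pH 6.0, DTT, detergent | signal = fluorescence intensity of OMFP turnover product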
SUMO1-SIM PPI: modulators of human SUMO1-mediated protein-protein interactions | SUMO1 binding to a labelled peptide, TR-FRET, 1 h | inhibition, % at 20 µM | 0.33% of 360,000 active | AID 602429; in the data active means inhibition above about 37%
Scp1 inh: inhibitors of human Scp-1 phosphatase; Q9GZU7; Recombinant Scp1, phosphopeptide, malachite green phosphate absorbance; inhibition, % at 20 µM; 0.88% of 340,000 active; AID 493091;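 active means inhibition above about 50% at 20 µM, limit read from the data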
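Incubation: 45 min enzyme reaction at room temperature / System: truncated SCP-1 phosphatase (76-261aa) / Reagent: Phospho 17-mer peptide substrate / Buffer or medium: Acidic Tris acetate buffer with magnesium and detergent / Signal: absorbance at 630 nm / Doses: one concentration, 20 µM, with 1.0% DMSO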
DNMT1 inh: blocks human DNA methyltransferase DNMT1; 0.83% of 360,000 active; DNMT1 molecular beacon, Hinp1I cleavage, fluorescence; P26358; inhibition (reported as % activation of signal), % at 10 µM; in the data active means inhibition above about 50%
STEP inh: STEP (human) phosphatase inhibition | AID 588621 | recombinant STEP, OMFP fluorogenic substrate, fluorescence | P54829 | 0.25% of 360,000 active | inhibition, % at 20 µM;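 active means inhibition at 20 µM, scaled per plate between control wells, above about 37%, limit read from the data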
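System: STEP (striatal-enriched tyrosine phosphatase) enzyme, cell-free; medium: Bis-Tris pH 6.0 buffer with DTT, detergent; dosing: 20 µM, 1% DMSO; times: reaction 20 min, ambient temperature; detection: fluorescence, 480/540 nm; read-out basis: normalized % inhibition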
NadD conf: NadD (S. aureus) inhibition, single concentration confirmation; shares compounds with NadD block; inhibition, % at 20 µM; 13% of 2,000 active; purified S. aureus NadD, colorimetric enzyme assay; AID 624309; in the data active means inhibition mostly above about 42%, no sharp cut-off; inactive means mostly below about 42%
A number is an active result.

`Cc1ccc(/C=C(\C#N)C(=O)NCC2CCCO2)o1` (configuration not stated) gave NadD block inactive, LMPTP inh inactive, SUMO1-SIM PPI inactive, Scp1 inh inactive, DNMT1 inh inactive and STEP inh inactive.
COc1cc2ccccc2cc1C(=O)N1CCN(c2ccccc2O)CC1 was read as NadD block inactive, LMPTP inh inactive, SUMO1-SIM PPI inactive, Scp1 inh inactive, DNMT1 inh inactive and STEP inh inactive.
`Cc1cccc(C)c1NC(=O)CS(=O)CC(=O)Nc1ccc(F)cc1F` (configuration not stated) gave NadD block inactive, LMPTP inh inactive, SUMO1-SIM PPI inactive, Scp1 inh inactive, DNMT1 inh inactive and STEP inh inactive.
For O=S(=O)(Nc1cccc(-c2ccc(N3CCCCCC3)nn2)c1)c1ccc(C(F)(F)F)cc1 the results were NadD block 36, LMPTP inh inactive, SUMO1-SIM PPI inactive, Scp1 inh inactive, DNMT1 inh inactive, STEP inh inactive and NadD conf inactive.
For COc1cc(OC)cc(-c2nnc(Nc3nc4c(F)cccc4s3)o2)c1 the results were NadD block inactive, LMPTP inh inactive, SUMO1-SIM PPI inactive, Scp1 inh inactive, DNMT1 inh inactive and STEP inh inactive.
`CCCCCCCCCCCCCCCC[n+]1ccc(C(N)=O)cc1` gave NadD block 29, LMPTP inh inactive, SUMO1-SIM PPI 52, Scp1 inh inactive, DNMT1 inh inactive, STEP inh inactive and NadD conf inactive.
Cc1ccc(C(=O)C(C)OC(=O)CCN=C2NS(=O)(=O)c3ccccc32)cc1 (configuration not stated) was read as NadD block inactive, LMPTP inh inactive, SUMO1-SIM PPI inactive, Scp1 inh inactive, DNMT1 inh inactive and STEP inh inactive.
Cc1cnc(C=NNC(N)=S)c2cccc(N)c12 was read as NadD block 61, LMPTP inh 86, SUMO1-SIM PPI 107, Scp1 inh 84, DNMT1 inh 114, STEP inh 97 and NadD conf inactive.
`Cc1ccc(S(=O)(=O)N2C3CCCCC3O[C@H]2CC(=O)c2cccs2)cc1` (some centres not stated) gave LMPTP inh inactive and SUMO1-SIM PPI inactive.
Screening Cc1cccc(N=C2NN=C(c3c(C)[nH]c4ccccc34)CS2)c1 returned NadD block 36, LMPTP inh inactive, SUMO1-SIM PPI inactive, Scp1 inh inactive, DNMT1 inh inactive, STEP inh inactive and NadD conf inactive.
CC(C)(C)NC(=O)CN(c1cccc([N+](=O)[O-])c1)S(=O)(=O)c1ccccc1 was read as NadD block inactive, LMPTP inh inactive, SUMO1-SIM PPI inactive, Scp1 inh inactive, DNMT1 inh inactive and STEP inh inactive.
Screening C=C(CN(C)C)C(=O)c1cc(C)ccc1C returned NadD block 32, LMPTP inh inactive, SUMO1-SIM PPI inactive, Scp1 inh inactive, DNMT1 inh inactive, STEP inh inactive and NadD conf inactive.
`CC(C)(C)NC(=O)CN(Cc1ccccc1)S(=O)(=O)c1ccccc1` gave NadD block inactive, LMPTP inh inactive, SUMO1-SIM PPI inactive, Scp1 inh inactive, DNMT1 inh inactive and STEP inh inactive.
Screening O=C(Nc1nc(C2C3CC4CC(C3)CC2C4)cs1)c1cc2cc([N+](=O)[O-])ccc2oc1=O (configuration not stated) returned NadD block 35, LMPTP inh inactive, SUMO1-SIM PPI inactive, Scp1 inh inactive, DNMT1 inh inactive, STEP inh inactive and NadD conf inactive.
CCN(CC)C(=O)c1sc2nc(-c3cccs3)cc(-c3cccs3)c2c1N was read as NadD block 73, LMPTP inh inactive, SUMO1-SIM PPI inactive, Scp1 inh inactive, DNMT1 inh inactive, STEP inh inactive and NadD conf inactive.
For COc1cc(NC(=O)COc2ccc(Cl)cc2)ccc1-c1cc2ccccc2oc1=O the results were NadD block 38, LMPTP inh inactive, SUMO1-SIM PPI inactive, Scp1 inh inactive, DNMT1 inh inactive, STEP inh inactive and NadD conf inactive.
For Cc1ccc(NC(=O)c2ccc3c(=O)n4c(nc3c2)CCC4)cc1S(=O)(=O)N(C)C the results were NadD block inactive, LMPTP inh inactive, SUMO1-SIM PPI inactive, Scp1 inh inactive, DNMT1 inh inactive and STEP inh inactive.
`COc1cc(/C=N/NC(=O)COc2c(C)cc([N+](=O)[O-])cc2C)ccc1OC(=O)c1ccccc1Br` gave NadD block 33, LMPTP inh inactive, SUMO1-SIM PPI inactive, Scp1 inh inactive, DNMT1 inh inactive, STEP inh inactive and NadD conf inactive.
Cc1nc(SCc2nc3cc(Cl)c(F)cc3[nH]2)c2oc3ccccc3c2n1 was read as NadD block 37, LMPTP inh inactive, SUMO1-SIM PPI inactive, Scp1 inh inactive, DNMT1 inh inactive, STEP inh inactive and NadD conf inactive.
`COC(=O)c1cccc(CN2C(=O)SC(Nc3ccccc3)C2=O)c1` (configuration not stated) gave NadD block 31, LMPTP inh inactive, SUMO1-SIM PPI inactive, Scp1 inh inactive, DNMT1 inh inactive, STEP inh inactive and NadD conf inactive.
Cc1cc(C)c(NC(=O)CSCc2c(C)noc2C)c(Cl)c1 was read as NadD block inactive, LMPTP inh inactive, SUMO1-SIM PPI inactive, Scp1 inh inactive, DNMT1 inh inactive and STEP inh inactive.
Screening CC1C/C(=N\NC(N)=S)c2cc(Cl)ccc2S1 (configuration not stated) returned NadD block inactive, LMPTP inh inactive, SUMO1-SIM PPI inactive, Scp1 inh inactive, DNMT1 inh inactive and STEP inh inactive.
CCOc1ccc(CCN2C(=S)N([C@@H](CC(C)C)CN3CCCC3CN3C(=S)NC[C@@H]3Cc3ccc(O)cc3)C[C@@H]2CC(C)C)cc1 (some centres not stated) was read as NadD block 36, LMPTP inh inactive, SUMO1-SIM PPI inactive, Scp1 inh inactive, DNMT1 inh inactive, STEP inh inactive and NadD conf inactive.
Screening Cc1cccc(NCc2ccc(O)c3ncccc23)c1 returned NadD block 37, LMPTP inh inactive, SUMO1-SIM PPI inactive, Scp1 inh inactive, DNMT1 inh inactive, STEP inh inactive and NadD conf inactive.
O=S(=O)(Nc1cccc(-c2ccc(N3CCCCCC3)nn2)c1)c1ccccc1Cl was read as NadD block 50, LMPTP inh inactive, SUMO1-SIM PPI inactive, Scp1 inh inactive, DNMT1 inh inactive, STEP inh inactive and NadD conf inactive.
